# Measurements from ChEMBL document CHEMBL1124035, “1-Amino-substituted 4-methyl-5H-pyrido[4,3-b]indoles (gamma-carbolines) as tricyclic analogues of ellipticines: a new class of antineoplastic agents” (1988).
# Key:
# Mus musculus [1] = test: Weight change in g when a dose of 10 mg/kg administered intraperitoneally to P388 leukemia infected mice; assay type: functional; settings: route intraperitoneal
# Summary of the method: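 P388 model with a single ip dose. Mice (10 per group) were inoculated ip at D0 with 10^6 P388 cells and given one ip drug dose at D1. Body-weight change (g), median survival day, T/C and survivors at D30 were recorded.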
# Mus musculus [2] = test: Median survival day of L1210 (iv) to L1210 leukemia model when a dose of 20 mg/kg administered intravenously to mice; assay type: functional
# Summary of the method: (§1)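 L1210 leukaemia in CDF1 hybrid male or female mice, 10 per group. At D0, 10^5 viable cells were inoculated ip, followed by a single iv dose on D1. Median survival day was recorded, and T/C was calculated as treated/control median survival × 100.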
# Mus musculus [3] = test: Median survival day in P388 cell line when a dose of 100 mg/kg administered intravenously to mice; assay type: functional; settings: route intravenous
# Summary of the method: (§2)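 P388 leukaemia in CDF1 hybrid mice, 10 per group. At D0, 10^6 viable cells were inoculated ip, followed by a single iv dose on D1. Weight change, median survival day, T/C (treated/control median survival × 100) and survivors at D30 were recorded.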
# Mus musculus [4] = test: Antitumor activity against P388 cells at a dose of 50 mg/kg administered intravenously to mice; assay type: functional; settings: route intravenous
# Summary of the method: (§3)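 P388 (10^6 cells) or L1210 (10^5 cells) leukemia was inoculated ip in mice at D0, followed by a single iv drug treatment on D1. Weight change was recorded. T/C % = median survival day of treated / controls × 100; survivors noted at D30; 10-15 mice per group.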
# Mus musculus [5] = test: Antitumor activity against P388 cells at a dose of 10 mg/kg administered intraperitoneally to mice; assay type: functional; settings: route intraperitoneal
# Mus musculus [6] = test: Antitumor activity against P388 cells at a dose of 20 mg/kg administered intraperitoneally to mice; assay type: functional; settings: route intraperitoneal
# Mus musculus [7] = test: Antitumor activity against P388 leukemia in mice at a dose of 1.5 mg/kg administered intraperitoneally for 5 days; assay type: functional; settings: route intraperitoneal
# Summary of the method: (§4)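 CDF1 hybrid male or female mice, 10 per group, were inoculated ip with 10^6 viable P388 cells on day 0. Drugs in distilled water were given ip (0.1 mL/10 g body weight) daily D1-5. Vehicle, 5-fluorouracil and BD 84 were given the same way. T/C = median survival day of treated / controls × 100; T/C > 128% was significant; cures counted at D60.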
# Mus musculus [8] = test: Survivors at day 30 when a dose of 10 mg/kg administered to P388 leukemia infected when tested in 10 mice; assay type: functional
# Summary of the method: (§5)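 P388 leukaemia in CDF1 hybrid mice, 10 per group. At D0, 10^6 viable cells were inoculated ip, followed by a single ip dose of drug in distilled water on D1. Weight change, median survival day, T/C (treated/control median survival × 100) and survivors at D30 were recorded. Controls were 20 mice.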
# Mus musculus [9] = test: Survivors at day D30 when a dose of 20 mg/kg administered intravenously to L1210 leukemia mice model; assay type: functional; settings: route intravenous
# Mus musculus [10] = test: Antitumor activity against C38 adenocarcinoma model at a dose of 25 mg/kg administered intravenously in mice; tumor volume at D38 (T/C); assay type: functional; settings: route intravenous
# Summary of the method: (§6)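 Hybrid BD F1 mice, 10 per group, were implanted sc with a standard 3-mm3 C38 colon adenocarcinoma fragment. Drugs were given iv at the stated doses on D1 or on D2 + D9. Read-out was tumor size in treated versus control mice (T/C) at the day stated.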
# Mus musculus [11] = test: Antitumor activity against C38 adenocarcinoma cells at a dose of 50 mg/kg administered intravenously in mice; tumor volume at D38 (T/C); assay type: functional, MC-38; settings: route intravenous; summary of the method: as §6
# Mus musculus [12] = test: Median survival day in P388 leukemia model when a dose of 40 mg/kg administered intraperitoneally; assay type: functional; settings: route intraperitoneal; summary of the method: as §5
# Mus musculus [13] = test: Antitumor activity against P388 leukemia in mice at a dose of 15 mg/kg administered intraperitoneally for 5 days; assay type: functional; settings: route intraperitoneal; summary of the method: as §4
# Mus musculus [14] = test: Antitumor activity against P388 leukemia in mice at a dose of 20 mg/kg administered intraperitoneally for 5 days; assay type: functional; settings: route intraperitoneal; summary of the method: as §4
# Mus musculus [15] = test: Survivors at day 30 when a dose of 20 mg/kg to P388 leukemia model; 0/10; assay type: functional
# Mus musculus [16] = test: Median survival day in L1210 leukemia mice model when a dose of 20 mg/kg administered intravenously; assay type: functional; settings: route intravenous; summary of the method: as §1
# Mus musculus [17] = test: […] in C38 adenocarcinoma cell line when a dose of 50 mg/kg administered intravenously to mice; assay type: functional, MC-38; settings: route intravenous
# Summary of the method: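 C38 colon adenocarcinoma in hybrid BD F1 mice, 10 per test. A standard 3-mm³ tumour fragment was implanted sc. Drugs were given iv at the stated doses on D1 or on D2 + D9, following the Geran et al. NCI protocol.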
# Mus musculus [18] = test: Median survival day in L1210 leukemia mice model when a dose of 40 mg/kg administered intravenously; assay type: functional; settings: route intravenous; summary of the method: as §1
# Mus musculus [19] = test: Antitumor activity against L1210 cells at a dose of 40 mg/kg administered intravenously to mice; assay type: functional; settings: route intravenous; summary of the method: as §3
# Mus musculus [20] = test: Antitumor activity against L1210 leukemia mice model at a dose of 20 mg/kg administered intravenously; assay type: functional; settings: route intravenous; summary of the method: as §3
# Mus musculus [21] = test: In vivo toxicity test on P388 cells at a dose of 50 mg/kg administered intravenously to P388 leukemia mice model; assay type: functional; settings: route intravenous
# Summary of the method: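 Mice (10 per group) were inoculated ip at D0 with 10^6 P388 leukemia cells and given a single iv dose at D1. Read-outs were weight change (g), median survival day, T/C % versus controls and survivors at D30.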
# Mus musculus [22] = test: Survivors at day D32 when a dose of 50 mg/kg administered intravenously to C38 adenocarcinoma mice models; 10/10; assay type: functional; settings: route intravenous
# Summary of the method: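 Hybrid BDF1 mice, 10 per test, were implanted sc with a standard 3-mm³ fragment of C38 colon adenocarcinoma. Drug was given iv either on D1 alone or on D2 and D9. Animals were followed per NCI (Geran) protocol.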
# Mus musculus [23] = test: Weight change in g when a dose of 2.5 mg/kg administered intraperitoneally B16 melanoma infected mice; assay type: functional; settings: route intraperitoneal
# Summary of the method: (§7)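 Hybrid BDF1 mice were inoculated ip at D0 with 0.5 mL of B16 melanoma homogenate (1 g tumor in 10 mL physiological serum). Drug was given ip daily on days 1-9, with cis-platinum 0.5 mg/kg as positive control on the same schedule.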
# Mus musculus [24] = test: Weight change in g when a dose of 40 mg/kg intravenous administration to L1210 leukemia mice model; assay type: functional
# Summary of the method: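 Mice received 10^5 L1210 leukemia cells ip at D0, then a single iv drug dose at D1. Read-outs were weight change (g), median survival day, T/C % and survivors at D30.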
# Mus musculus [25] = test: Survivors at day 30 when a dose of 100 mg/kg administered intravenously to P388 leukemia mice model; 1/10; assay type: functional; settings: route intravenous; summary of the method: as §2
# Mus musculus [26] = test: Antitumor activity against C38 adenocarcinoma cells at a dose of 50 mg/kg administered intravenously to mice; tumor volume at D32 (T/C); assay type: functional, MC-38; settings: route intravenous; summary of the method: as §6
# Mus musculus [27] = test: Weight change in g when a dose of 10 mg/kg administered intraperitoneally B16 melanoma infected mice; assay type: functional; settings: route intraperitoneal; summary of the method: as §7
# Mus musculus [28] = test: Survivors at day 60 when a dose of 5 mg/kg to B16 melanoma infected mice; 3/10
# Mus musculus [29] = test: Antitumor activity against C38 adenocarcinoma cells at a dose of 100 mg/kg administered intravenously on D1 to mice; tumor volume at D38 (T/C); settings: route intravenous
compound,measurement,setting,value
Cc1cnc(NCCCN(C)C)c2c3cc(O)ccc3n(C)c12,Weight change,Mus musculus [1],-1.4 g
same,Median survival day,Mus musculus [2],14
same,Median survival day,Mus musculus [3],25.75
same,T/C,Mus musculus [4],163%
same,T/C,Mus musculus [5],167%
same,T/C,Mus musculus [6],164%
same,T/C,Mus musculus [7],164%
same,Survivors,Mus musculus [8],1
same,Survivors,Mus musculus [9],0
same,Tumor volume,Mus musculus [10],0%
same,Tumor volume,Mus musculus [11],0%
CCN(CC)CCCNc1[nH]cc(C)c2nc3ccc(O)cc3c1-2,Median survival day,Mus musculus [12],15.9
same,T/C,Mus musculus [13],208%
same,T/C,Mus musculus [14],238%
same,Survivors,Mus musculus [15],0
CCN(CC)CCCNc1ncc(C)c2c1c1cc(O)ccc1n2C,Median survival day,Mus musculus [16],11.8
same,Median tumoral volume,Mus musculus [17],1.38 cm*3
same,Median survival day,Mus musculus [18],13.3
same,T/C,Mus musculus [19],149%
same,T/C,Mus musculus [20],132%
same,T/C,Mus musculus [21],174%
same,Survivors,Mus musculus [22],10
same,Weight change,Mus musculus [23],0.6 g
same,Weight change,Mus musculus [24],-0.2 g
same,Survivors,Mus musculus [25],1
same,Tumor volume,Mus musculus [26],18%
same,Weight change,Mus musculus [27],-1 g
same,Survivors,Mus musculus [28],3
same,Tumor volume,Mus musculus [29],36%
